{"data": "Experimental data pooled from the literature", "MET M1250T": "Hepatocyte growth factor receptor (MET, Homo sapiens, UniProt P08581, M1250T)", "MET": "Hepatocyte growth factor receptor (MET, Homo sapiens, UniProt P08581)", "MET Y1235D": "Hepatocyte growth factor receptor (MET, Homo sapiens, UniProt P08581, Y1235D)", "note": "Each line is one published result; the experiments were not run side by side."}
{"Compound": "Cc1cc(NC(=O)c2cccc3cc(-c4cccc5[nH]nc(N)c45)ccc23)ccc1F", "target": "MET M1250T", "assay": "enzyme activity, inhibitor", "setting": "0.1 µM", "measurement": "activity vs control", "value": "113%"}
{"Compound": "O=S(=O)(NC1CCC(c2cc(F)ccc2F)(S(=O)(=O)c2ccc(Cl)cc2)CC1)C(F)(F)F (stereo not shown)", "target": "MET", "assay": "cell-free assay, competition with immobilised ligand", "setting": "1 µM", "measurement": "remaining binding", "value": "100%"}
{"Compound": "Cc1ccc(NC(=O)c2ccc(C)c(C(F)(F)F)c2)cc1C#Cc1nn(C2CCC(O)CC2)c2ncnc(N)c12 (stereo not shown)", "target": "Hepatocyte growth factor receptor (MET, Homo sapiens, UniProt P08581, D1228N)", "assay": "cell-free assay", "setting": "10 µM", "measurement": "remaining signal", "value": "103%"}
{"Compound": "N[C@H]1CCN(c2nccc(-c3cnn4ncccc34)n2)C1", "target": "MET M1250T", "assay": "binding", "setting": "1 µM", "measurement": "remaining binding", "value": "100%"}
{"Compound": "CN([C@@H]1CCc2c(CC(=O)O)c3cc(S(C)(=O)=O)ccc3n2C1)S(=O)(=O)c1ccc(F)cc1", "target": "MET Y1235D", "assay": "cell-free assay, competition with immobilised ligand", "setting": "1 µM", "measurement": "remaining binding", "value": "100%"}
{"Compound": "CN(CCCC(F)(F)F)c1nccc(-c2cnn3ncccc23)n1", "target": "MET Y1235D", "assay": "binding", "setting": "1 µM", "measurement": "remaining binding", "value": "100%"}
{"Compound": "COc1cc(-c2cn(C3CCc4c(F)cccc4N(CC(F)(F)F)C3=O)nn2)ccc1-n1cnc(C)c1 (stereo not shown)", "target": "MET", "assay": "cell-free assay, competition with immobilised ligand", "setting": "1 µM", "measurement": "remaining binding", "value": "100%"}
{"Compound": "Nc1ncnc2occ(-c3ccc(NC(=O)Nc4cc(C(F)(F)F)ccc4F)cc3)c12", "target": "MET", "assay": "cell-free assay", "setting": "20 µM", "measurement": "remaining signal", "value": "8.8%"}
{"Compound": "CNC(=O)c1cc2c(Oc3ccc(NC(=O)C4(C(=O)Nc5ccc(F)cc5)CC4)cc3)ccnc2cc1OC", "target": "Hepatocyte growth factor receptor (MET, Homo sapiens, UniProt P08581, D1228H)", "assay": "enzyme activity, inhibitor, radiometric", "setting": "1 µM", "measurement": "inhibition", "value": "103%"}
{"Compound": "Cc1cnc(NC2CCOCC2)nc1-n1cnc(C(=O)NC(CN)c2cc(F)cc(Cl)c2)c1 (stereo not shown)", "target": "Hepatocyte growth factor receptor (MET, Homo sapiens, UniProt P08581, Y1230D)", "assay": "enzyme activity, inhibitor, radiometric", "setting": "1 µM", "measurement": "remaining activity", "value": "97%"}
